# Active and inactive are the calls of the source. The calls are words filed in the database; no cut-off is given here.
# What was measured:
# [1] = Induction of disruption of r(CCUG)12-MBNL1 complex (unknown origin) incubated for 15 mins by TR-FRET assay; parameters: species or system Homo sapiens
# Method in brief: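 Biotinylated r(CCUG)12 was folded at 60 °C for 5 min in 20 mM HEPES pH 7.5, 110 mM KCl, 10 mM NaCl. It was then brought to assay buffer (plus 2 mM MgCl2, 2 mM CaCl2, 5 mM DTT, 0.1% BSA, 0.5% Tween-20) and preincubated 15 min with MBNL1-His6 (final 80 nM RNA, 60 nM protein). Compound was added for 15 min, then streptavidin-XL665 (40 nM) and anti-His6-Tb (0.44 ng/μL) for 30 min at room temperature. TR-FRET 545/665 ratios were read; IC50 was taken from dose-response fits.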
# [2] = system: Fibroblast; test: Cytotoxicity against DM2 patient derived fibroblast assessed as cell viability at 5 uM incubated for 48 hrs by Cell Titre-Glo assay; format: cell-based; conditions: human
# Method in brief: (§1)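 DM2 patient-derived fibroblasts were grown in high-glucose DMEM with 20% FBS at 37 °C, 5% CO2. After 48 h of compound treatment, viability was read as CellTiter-Glo luminescence after 10 min at room temperature (n = 6 replicates, one independent experiment).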
# [3] = species: Homo sapiens; test: Binding affinity to r(GACAGCCUGCUGUC)2 duplex (unknown origin) assessed as positive phase signal at 300 uM by waterLOGSY NMR spectroscopy
# Method in brief: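 For WaterLOGSY NMR, each compound at 300 μM was run alone or with 15 μM RNA (20:1 compound:RNA) in H2O containing 5% D2O by volume.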
# [4] = species: Homo sapiens; test: Binding affinity to r(GACAGCCUGCUGUC)2 (unknown origin) duplex assessed as resonance shift in H6 and H8 protons of RNA […] by 1D NMR spectroscopy
# Method in brief: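 For 1D NMR, RNA at 100 μM in 100% D2O was titrated with compound at 0.5, 1.0, 1.5 and 2.0 compound:RNA molar ratios, each in a separate sample.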
# [5] = system: Fibroblast; test: Cytotoxicity against DM2 patient derived fibroblast assessed as cell viability upto 20 uM incubated for 48 hrs by Cell Titre-Glo assay; format: cell-based; conditions: human; method in brief: as §1
# [6] = species: Homo sapiens; test: Inhibition of r(CCUG)12-MBNL1 complex formation (unknown origin) assessed as rescue of IR exon 11 splicing defect at 5 uM by RT-PCR analysis; parameters: scale not given: the % may be the effect or the level left
# Method in brief: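 DM2 patient fibroblasts were treated at ~40% confluency for 48 h. About 1 μg of total RNA was reverse transcribed, and IR exon 11 was PCR-amplified for 35 cycles (95 °C/58 °C/72 °C). Products were resolved on 2% agarose stained with ethidium bromide and quantified by densitometry. Percent rescue was calculated as (DM2 untreated − treated exclusion)/(DM2 untreated − WT exclusion) × 100.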
SMILES,IC50 [1] [µM],also measured
Cc1ccc2nc(Nc3ccc4cnn(C)c4c3)nc(NCCCO)c2c1,30,Activity [2]: Toxic
Cc1ccc2nc(Nc3ccc4nc(NCCOc5ccccc5)sc4c3)nc(NCCCO)c2c1,110,
CN1CCN(c2nc(Nc3ccc(O)cc3)nc3ccccc23)CC1,155,
Cc1ccc2nc(Nc3ccc4nc(NCCN5CCOCC5)sc4c3)nc(NCCCO)c2c1,0.3,Activity [2]: Toxic
OCCCNc1nc(Nc2cccc(O)c2)nc2ccccc12,200,
CC(=O)Nc1ccc(Nc2nc(NCC3CCCO3)c3ccccc3n2)cc1 (stereo unspecified),45,Activity [3]: Active; Activity [4]: Active; Activity [5]: Non-Toxic
Cc1ccc2nc(Nc3ccc4nc(-c5ccc(F)cc5)sc4c3)nc(NCCCO)c2c1,200,Activity [2]: Toxic
Cc1cccc2c(NCCCO)nc(Nc3ccc4c(c3)OCCO4)nc12,105,
COc1ccc(Nc2nc(NCCO)c3ccccc3n2)cc1Cl,50,
CN(C)c1ccc(Nc2nc(N(C)C)c3ccccc3n2)cc1,60,
Cc1nc2ccc(Nc3nc(NCCCO)c4ccccc4n3)cc2s1,7,
CC(=O)Nc1ccc(Nc2nc(NCCCO)c3ccccc3n2)cc1,200,
Cc1ccc2nc(Nc3ccc4nc(N(CCO)CCO)sc4c3)nc(NCCCO)c2c1,10,
CC(=O)Nc1cccc(Nc2nc(N3CCCC3)c3ccccc3n2)c1,70,
COCCn1cncc1CNC(=O)Nc1ccc2cnn(C)c2c1,200,
Cc1ccc2nc(Nc3ccc4nc(C)oc4c3)nc(NCCCO)c2c1,10,
Cc1ccc2nc(Nc3ccc4nc(NCCc5ccc(S(N)(=O)=O)cc5)sc4c3)nc(NCCCO)c2c1,10,
CC(C)(C)C(Cn1ccnc1)NC(=O)Nc1ccc2[nH]ncc2c1 (stereo unspecified),190,
Cc1ccc2nc(Nc3ccc4nc(NCCOCc5ccccc5)sc4c3)nc(NCCCO)c2c1,20,
CCNc1nc(Nc2ccc(NC(C)=O)cc2)nc2ccccc12,30,Activity [3]: inactive
COc1ccc(Nc2nc(N(C)C)c3ccccc3n2)cc1,65,
OCCCNc1nc(Nc2cccc(F)c2)nc2ccccc12,135,
OCCCNc1nc(Nc2ccc3c(c2)OCCO3)nc2ccc(F)cc12,60,
CC(=O)Nc1cccc(Nc2nc(NCC3CCCO3)c3ccccc3n2)c1 (stereo unspecified),90,
C=CCNc1nc(Nc2ccc(O)cc2)nc2ccccc12,85,
CNc1nc(Nc2cccc(O)c2)nc2ccccc12,105,

SMILES,IC50 [1] [µM],also measured
Cc1nc2ccc(Nc3nc(NCCCO)c4ccccc4n3)cc2o1,10,
CC(O)c1cccc(Nc2nc(N(C)C)c3ccccc3n2)c1 (stereo unspecified),95,
Cc1ccc2nc(Nc3ccc4nc(NCC(C)(C)O)sc4c3)nc(NCCCO)c2c1,1,Activity [6]: 30%; Activity [2]: Non-Toxic
Cc1ccc2nc(Nc3ccc4nc(-c5ccccc5C)sc4c3)nc(NCCCO)c2c1,200,
CN(C)c1nc(Nc2ccc(O)cc2)nc2ccccc12,70,
OCCCNc1nc(Nc2ccc3c(c2)OC(F)(F)O3)nc2ccccc12,170,
OCCCNc1nc(Nc2ccc3c(c2)OCCO3)nc2c(F)cccc12,200,
OCCCNc1nc(Nc2ccc(O)cc2)nc2ccccc12,95,
CC(=O)Nc1cccc(Nc2nc(NCCCO)c3ccccc3n2)c1,110,
CC(O)c1cccc(Nc2nc(N3CCCC3)c3ccccc3n2)c1 (stereo unspecified),70,
Cn1ncc2ccc(Nc3nc(NCCCO)c4ccccc4n3)cc21,30,
COc1ccc(Nc2nc(NCCCO)c3ccccc3n2)cc1,40,Activity [3]: Active; Activity [4]: Active; Activity [5]: Non-Toxic
CCNc1nc(Nc2ccc(O)cc2)nc2ccccc12,100,
CN(C)c1nc(Nc2ccc(C(N)=O)cc2)nc2ccccc12,50,Activity [3]: inactive
OCCCNc1nc(Nc2ccc3c(c2)OCCO3)nc2cc(F)ccc12,200,
Cc1ccccc1Nc1nc(NCCCO)c2ccccc2n1,80,
Cc1ccc2nc(Nc3ccc4nc(-c5cccc(F)c5)sc4c3)nc(NCCCO)c2c1,200,
COC(=O)c1cccc(Nc2nc(N)c3ccccc3n2)c1,200,
COc1cc(-c2nc3cc(-n4cnnn4)ccc3[nH]2)ccc1OCCN1CCCC1,70,
CCOc1ccc(C(=O)Nc2cc(-c3nc4ccccc4[nH]3)ccc2Cl)cc1[N+](=O)[O-],105,
COc1cccc(Nc2nc(N(C)C)c3ccccc3n2)c1,85,
CN(c1ccc2c(c1)OCCO2)c1nc(NCCCO)c2ccccc2n1,200,
CCNc1nc(Nc2cccc(O)c2)nc2ccccc12,135,
CN(C)c1nc(Nc2ccc3c(c2)OCCO3)nc2ccccc12,80,
CC(=O)c1cccc(Nc2nc(N(C)C)c3ccccc3n2)c1,100,
Cc1c(Nc2nc(NCCCO)c3ccccc3n2)ccc2c1OCCO2,135,

SMILES,IC50 [1] [µM],also measured
OCCCNc1nc(Nc2ccccc2)nc2ccccc12,165,
COc1cccc(Nc2nc(NCCCO)c3ccccc3n2)c1,100,
Cc1ccc2nc(Nc3ccc4nc(N5CCN(C)CC5)sc4c3)nc(NCCCO)c2c1,1,Activity [2]: Toxic
Cc1ccc2nc(Nc3ccc4c(c3)OCCO4)nc(NCCCO)c2c1,12.7,
Cc1n[nH]c2nc(Nc3ccc4c(c3)OCCO4)nc(NCCCO)c12,200,
Cc1ccc2nc(Nc3ccc4nc(NC5CCN(Cc6ccccc6)CC5)sc4c3)nc(NCCCO)c2c1,0.4,Activity [2]: Toxic
CN(C)c1nc(Nc2cccc(O)c2)nc2ccccc12,75,
CCn1nc(CNC(=O)CN(C)C2CCNCC2)c2ccccc21,70,
Cc1ccc2nc(Nc3ccc4nc(-c5cc[nH]n5)sc4c3)nc(NCCCO)c2c1,20,
Cn1nc(Nc2nc(NCCCO)c3ccccc3n2)c2ccccc21,200,
CC(=O)c1cccc(Nc2nc(NCCCO)c3ccccc3n2)c1,75,
CN1CCOc2cc(Nc3nc(NCCCO)c4ccccc4n3)ccc21,70,
CN(C)c1ccc(Nc2nc(N3CCOCC3)c3ccccc3n2)cc1,200,
CC(=O)Nc1ccc(Nc2nc(N3CCCC3)c3ccccc3n2)cc1,35,Activity [3]: inactive
Cc1ccc2nc(Nc3ccc4nc(NCc5ccc6c(c5)OCO6)sc4c3)nc(NCCCO)c2c1,105,
CCOc1cc(-c2nc3cc(-n4cnnn4)ccc3[nH]2)ccc1O,200,
Cc1ccc2nc(Nc3ccc4nc(NCC(C)C)sc4c3)nc(NCCCO)c2c1,0.3,Activity [2]: Toxic
Cc1ccc2nc(Nc3ccc4nc(N5CCOCC5)sc4c3)nc(NCCCO)c2c1,0.2,Activity [2]: Toxic
Cc1ccc2nc(Nc3ccc4nc(C(N)=O)sc4c3)nc(NCCCO)c2c1,200,
CC(=O)Nc1cccc(Nc2nc(N(C)C)c3ccccc3n2)c1,80,
CC(=O)Nc1ccc(Nc2nc(NCCO)c3ccccc3n2)cc1,60,
OCCCNc1nc(Nc2ccc3c(c2)OCCO3)nc2c1CCCC2,90,
Cc1ccc2nc(Nc3ccc4nc(-c5ccc6[nH]ccc6c5)sc4c3)nc(NCCCO)c2c1,200,
OCCCNc1nc(Nc2ccc3c(c2)OCCO3)nc2c1COC2,200,
OCCCNc1nc(Nc2ccc3c(c2)OCO3)nc2ccccc12,200,
Cc1ccc(Nc2nc(NCCCO)c3ccccc3n2)cc1,150,
